According to ChEMBL document CHEMBL1125781, “Peptide to glycopeptide: glycosylated oligopeptide renin inhibitors with attenuated in vivo clearance properties” (J Med Chem, 1991):
*1 amine or outer side, *2 acyl side, *3 side chain or, on linkers, in order; H or OH if unused. Where a SMILES comes first, the peptide text is derived from it. [ ]: non-standard residue; d: D form. The star is where a group is joined. ξ: configuration not given here. X1 = CC(C)C[C@H](N[*:1])[C@@H](O)C[C@H](C(=O)[*:2])C(C)C; NH(2-picolyl-N-oxide) = [O-][n+]1ccccc1CN*; NMeH = CN[C@@H](Cc1c[nH]cn1)C(=O)O; NHCH2(2-pyridyl) = c1ccc(CN*)nc1; X2 = CC(=O)NC1C(N*)OC(CO)C(O)C1O; Ile(3ξ) = CCC(C)[C@H](N)C(=O)O; NHC(CH2OH)3 = OCC(CO)(CO)N*; X3 = OCC1OC(N*)C(O)C(O)C1O; Boc = CC(C)(C)OC(=O)*; CO = O=C([*:1])[*:2]

Assays:
Type in all cases: functional, organism-based
Rattus norvegicus [1] = species on record: Rattus norvegicus; assay: Compound was tested for the biliary recovery dose in rats
In short: (§1)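 Anesthetized, bile duct cannulated rats given peptide by tail vein injection, 1 mg kg⁻¹ or the molar equivalent, in 3 mM citric acid/saline vehicle. Blood taken from the orbital sinus at 5 and 60 min. Serum inhibitor concentration measured by renin enzyme activity assay. Percent of recovered dose in bile and urine determined over the 3-h study period. Means, n = 4.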

Rattus norvegicus [2] = species on record: Rattus norvegicus; assay: Compound was tested for the urinary recovery dose in rats; details: Urine; in short: as §1
Rattus norvegicus [3] = assay: Serum concentration at 5 min after iv administration in bile duct cannulated rat; in short: as §1
Rattus norvegicus [4] = assay: Serum concentration at 60 min after iv administration in bile duct cannulated rat; in short: as §1
Rattus norvegicus [5] = assay: Serum concentration at 60 min after iv administration in bile duct cannulated rat.; in short: as §1
Rattus norvegicus [6] = assay: Serum concentration at 5 min after iv administration in bile duct cannulated rat.; in short: as §1

Structure (SMILES) | Recovery (Rattus norvegicus [1]) [%] | Recovery (Rattus norvegicus [2]) [%] | Serum concentration (Rattus norvegicus [3]) [nM] | Serum concentration (Rattus norvegicus [4]) [nM] | Serum concentration (Rattus norvegicus [5]) [nM] | Serum concentration (Rattus norvegicus [6]) [nM]
CCC(C)[C@H](NC(=O)[C@@H](C[C@H](O)[C@H](CC(C)C)NC(=O)[C@H](Cc1c[nH]cn1)N(C)C(=O)[C@H](Cc1ccccc1)NC(=O)[C@@H]1CCCN1C(=O)[C@H](CC(=O)NC1OC(CO)C(O)C(O)C1O)NC(=O)OC(C)(C)C)C(C)C)C(=O)NCc1ccccn1 (stereo partly specified) (Boc-D(X3)PF[NMeH][X1][Ile(3ξ)]-{NHCH2(2-pyridyl)}) | 65 | 35 | 2190 | 39 | – | –
CCC(C)[C@H](NC(=O)[C@@H](C[C@H](O)[C@H](CC(C)C)NC(=O)[C@H](Cc1c[nH]cn1)N(C)C(=O)[C@H](Cc1ccccc1)NC(=O)[C@@H]1CCCN1C(=O)[C@H](CC(=O)NC1OC(CO)C(O)C(O)C1NC(C)=O)NC(=O)OC(C)(C)C)C(C)C)C(=O)NCc1cccc[n+]1[O-] (stereo partly specified) (Boc-D(X2)PF[NMeH][X1][Ile(3ξ)]-{NH(2-picolyl-N-oxide)}) | 33 | 67 | 2580 | 158 | – | –
CCC(C)[C@H](NC(=O)[C@@H](C[C@H](O)[C@H](CC(C)C)NC(=O)[C@H](Cc1c[nH]cn1)N(C)C(=O)[C@H](Cc1ccccc1)NC(=O)[C@@H]1CCCN1C(=O)NC(CO)(CO)CO)C(C)C)C(=O)NCc1cccc[n+]1[O-] (stereo partly specified) ({NHC(CH2OH)3-CO}-PF[NMeH][X1][Ile(3ξ)]-{NH(2-picolyl-N-oxide)}) | 83 | 17 | – | – | 15 | 1100
CCC(C)[C@H](NC(=O)[C@@H](C[C@H](O)[C@H](CC(C)C)NC(=O)[C@H](Cc1c[nH]cn1)N(C)C(=O)[C@H](Cc1ccccc1)NC(=O)[C@@H]1CCCN1C(=O)[C@H](CC(=O)NC1OC(CO)C(O)C(O)C1NC(C)=O)NC(=O)OC(C)(C)C)C(C)C)C(=O)NCc1ccccn1 (stereo partly specified) (Boc-D(X2)PF[NMeH][X1][Ile(3ξ)]-{NHCH2(2-pyridyl)}) | 76 | 24 | 1790 | – | 20 | –
